45 compounds from ChEMBL document CHEMBL1123700, “2-[(3-Pyridinylmethyl)thio]pyrimidine derivatives: new bronchosecretolytic agents” (1987) can be followed below.

Broadly, the ED50 is the dose at which the effect has come halfway, by size or by number of responders.

SMILES strings stand for the structures.

The first assay concerns Canis familiaris. Briefly: Percent viscosity was determined in canine bronchial mucus, 1 hr after intravenous administration of 0.2 mg/kg. It counts as functional, Canis lupus familiaris.
Conditions: not given
Put shortly:
(§1)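 Mongrel dogs (18-24 kg), food withheld 16 h, anesthetized with pentobarbital 40 mg/kg iv plus infusion of 0.1 mg kg-1 min-1. Compounds in isotonic NaCl, given iv; 0.9% NaCl as control. Bronchial mucus sampled by bronchoscope, dialyzed against water at 0 °C for 24 h, freeze-dried, taken up at 1% w/v in 0.1 M Tris pH 7. Viscosity 1 h after dosing expressed as % of initial, mean ± SD.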
In the case of `Nc1cc(O)nc(SCc2cccnc2)n1`, the Activity came to 76.3%. Consider `Nc1cc(O)nc(SCc2ccc(Cl)nc2)n1`, for which the Activity was found to be 84.2%.

`Cl.c1cnc(SCc2cccnc2)nc1` showed an Activity of 28%.

The test system of another assay is Canis familiaris. The assay is described as follows: Percent viscosity was determined in canine bronchial mucus, 1 hr after intravenous administration of 0.1 mg/kg. It counts as functional, Canis lupus familiaris.
Conditions: not given
Put shortly: as §1
`Cl.c1cnc(SCc2cccnc2)nc1` came in with an Activity of 109%.

A further assay has as its system Canis familiaris. Briefly: Percent viscosity was determined in canine bronchial mucus, 1 hr after intravenous administration of 0.5 mg/kg. It counts as functional, Canis lupus familiaris.
Conditions: not given
Put shortly: as §1
`Nc1cc(O)nc(SCc2cccnc2)n1` gave an Activity of 15.8%. The compound `Nc1cc(O)nc(SCc2ccc(Cl)nc2)n1` showed an Activity of 19.7%. Same read-out and setting: as for `Cl.c1cnc(SCc2cccnc2)nc1`, the figure is 5.5%.

The subject of a further assay is Mus musculus. Briefly: Bronchosecretory activity measured as tracheal secretion of phenol red in mouse after oral administration. It counts as functional.
Conditions: not given
The method in brief: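 Male NMRI mice, food withheld 24 h, water free. Compounds suspended in 0.5% carboxymethylcellulose just before use and given by gavage at 5 mL/kg. Phenol red given intraperitoneally; 50 min after dosing it is measured photometrically in tracheal lavage fluid. Output compared with mean of vehicle controls. ED50 (dose giving 50% increase over control) by linear regression with 95% confidence limits.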
Turning to `c1cnc(SCc2cccnc2)nc1` [TASULDINE], the 50% effect level (ED50) was put at a dose of 4.82 µmol/kg. The same measure, in the same setting: as for `Cl.c1cnc(SCc2cccnc2)nc1`, the figure is 5.34 µmol/kg.

Staying with this assay, now noted: Mus musculus, po.
For the compound `c1cncc(CSc2ccc3ccccc3n2)c1`, the median effective dose (ED50) was 21.5 µmol/kg. Turning to `Clc1ccc(CSc2ncccn2)cn1`, the 50% effective dose (ED50) was 84.1 µmol/kg. Same read-out and setting: next, `Nc1cc(O)nc(SCc2cccnc2)n1`: 8.93 µmol/kg; `Cc1ccc(S(=O)(=O)Cc2cccnc2)cc1`: 141 µmol/kg. `Nc1cc(O)nc(SCc2ccc(Cl)nc2)n1` returned an ED50 of 8.3 µmol/kg. For `[O-][S+](Cc1cccnc1)c1ccc(Cl)cc1` (configuration not stated), the 50% effect level (ED50) was put at a dose of 43.9 µmol/kg.

Compound `c1ccc(-c2nc(SCc3cccnc3)oc2-c2ccccc2)cc1` came in with an ED50 of 13.1 µmol/kg. Take `Clc1ccc(SCc2cccnc2)cc1`: the ED50 stood at 22 µmol/kg. In turn, `Clc1ncccc1CSc1ncccn1` came in with a 50% effective dose (ED50) of 84.1 µmol/kg. Still for that read-out and setting: as for `Cc1cc(O)nc(SCc2cccnc2)n1`, the figure is 64.3 µmol/kg. The same measure, in the same setting: next, `c1ccc(CSc2nc3ccccc3o2)nc1`: 157 µmol/kg; `c1cncc(CSc2nc3ccccc3o2)c1`: 61.9 µmol/kg.

Regarding `c1ccc(CSc2ccccn2)nc1`, it took a dose of 21.8 µmol/kg to reach the 50% effect level (ED50). Same read-out and setting: next, `[O-][S+](Cc1ccncc1)c1ncccn1` (configuration not stated): 391 µmol/kg.

Take `Cc1ccc(CSc2ncccn2)cn1`: it took a dose of 298 µmol/kg to reach the 50% effect level (ED50). Still for that read-out and setting: next, `Cn1ccnc1[S+]([O-])Cc1cccnc1` (configuration not stated): 49.8 µmol/kg; `c1cnc(SCc2ccncc2)nc1`: 41.7 µmol/kg. `c1cncc(CSC2=NCCS2)c1` had an ED50 of 20.3 µmol/kg. As for `Cc1ccc2nc(SCc3cccnc3)oc2c1`, the ED50 turned out to be 51.2 µmol/kg. On the same count and under the same terms, next, `c1cncc(CSc2nc3ccccc3[nH]2)c1`: 31.8 µmol/kg; `COc1cccc(SCc2cccnc2)c1`: 182 µmol/kg; `Oc1ccnc(SCc2cccnc2)n1`: 456 µmol/kg.

With `Cc1ccnc(SCc2cccnc2)n1`, the ED50 worked out at 39.4 µmol/kg. Take `CC(Sc1ncccn1)c1cccnc1` (configuration not stated): the 50% effect level (ED50) was put at a dose of 42.6 µmol/kg.

`Cn1ccnc1SCc1cccnc1` showed a median effective dose (ED50) of 5.35 µmol/kg. The compound `O=S(=O)(Cc1cccnc1)c1ccc(Cl)cc1` had an ED50 of 27.9 µmol/kg. On the same count and under the same terms, next, `Cn1ccnc1S(=O)(=O)Cc1cccnc1`: 95.8 µmol/kg; `N=c1cc(N)nc(SCc2cccnc2)[nH]1`: 272 µmol/kg. For `Cc1ccc(C(C)Sc2ncccn2)cn1` (configuration not stated), the 50% effect level (ED50) was put at a dose of 432 µmol/kg. Turning to `Nc1c(Br)cc(Br)cc1CN[C@H]1CC[C@H](O)CC1` [AMBROXOL], the median effective dose (ED50) was 603 µmol/kg.

The compound `c1cncc(CSc2ncnc3[nH]ncc23)c1` had an ED50 of 41.1 µmol/kg.

The compound `Cc1ccnc([S+]([O-])Cc2cccnc2)n1` (configuration not stated) returned an ED50 of 30.9 µmol/kg. Still for that read-out and setting: next, `Nc1ccnc(SCc2cccnc2)n1`: 22.9 µmol/kg.

For `[O-][S+](Cc1cccnc1)c1ncccn1` (configuration not stated), it took a dose of 7.82 µmol/kg to reach the 50% effect level (ED50).

In the case of `c1cnc(SCc2cccnc2)nc1`, it took a dose of 4.67 µmol/kg to reach the 50% effect level (ED50).

With `Cc1ccc([S+]([O-])Cc2cccnc2)cc1` (configuration not stated), the 50% effect level (ED50) was put at a dose of 149 µmol/kg. In turn, `c1cncc(CSc2nc3ncccc3o2)c1` yielded an ED50 of 38 µmol/kg. Same read-out and setting: next, `Cc1ccc(SCc2cccnc2)cc1`: 39.7 µmol/kg; `c1ccc(SCc2cccnc2)nc1`: 7.63 µmol/kg. Still for that read-out and setting: as for `Cc1cc(C)nc(SCc2cccnc2)n1`, the figure is 44.8 µmol/kg.

The assay is the same for the next values; noted with them: Mus musculus, po; read-out: ED50.
For the compound `CC(C)(C)NCC(O)c1ccc(O)c(CO)c1` (configuration not stated) [ALBUTEROL], the median effective dose (ED50) was determined as 12.5 µmol/kg.

The subject of the next assay is Mus musculus. The assay is described as follows: Bronchosecretory activity measured as tracheal secretion of phenol red in mouse after subcutaneous administration.
Conditions: not given
The compound `NCC(O)c1cccc(O)c1` (configuration not stated) [NORFENEFRINE] registered a 50% effective dose (ED50) of 1.3 µmol/kg.

`C[N+](C)(C)CCOC(N)=O` [CARBACHOL] registered an ED50 of 0.2 µmol/kg.
